Measured values as given in ChEMBL document CHEMBL1122117, “Pyridazinones. 1. Synthesis and antisecretory and antiulcer activities of thio amide derivatives” (1982).

What was measured:
Format in all cases: functional
Rattus norvegicus [1] = test: Antiulcer activity as dose required to inhibit 50% gastric juice secretions in male Wistar rats after intraduodenally administration.; conditions: intraduodenal
Rattus norvegicus [2] = test: Antiulcer activity in male Donry rat for 50% inhibition of aspirin induced gastric lesions after intraduodenal administration.; conditions: Stomach
Summary of the method: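 Aspirin ulcer model. Male Donryu rats of 200–220 g were food-deprived 24 h, ten per group, pylorus-ligated, then dosed intraduodenally. Ten min later they received oral aspirin 100 mg/kg in 1% carboxymethylcellulose. At 7 h the summed lengths of glandular lesions gave the ulcer index (mm). ED50 by Litchfield–Wilcoxon.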

Rattus norvegicus [3] = test: Antiulcer activity in male Wistar rats for 50% inhibition of stress induced gastric lesions after peroral administration.; conditions: Stomach, po
Summary of the method: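 Stress ulcer model. Male Wistar rats of 200–220 g, ten per group, were dosed orally, then immobilized in a stress cage and immersed in a water bath. The stomach was removed 7 h later and summed lesion lengths gave the ulcer index (mm). ED50 by Litchfield–Wilcoxon.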

Rattus norvegicus [4] = test: Effective dose required for gastric antisecretory activity in the pylorus-ligated rat after intraduodenal administration.; conditions: Stomach
Summary of the method: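 Pylorus ligated under ether in fasted rats, six per group. Test agents were given intraduodenally at several dose levels in 1% carboxymethylcellulose, with a vehicle control group. After 7 h the gastric juice volume was measured and titrated with 0.1 N NaOH to pH 3.0 for free acid, as hourly output per rat. ED50 was calculated.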

Rattus norvegicus [5] = test: Inhibition of gastric antisecretory activity in the pylorus-ligated rat at a dose of 100 mg/kg administered intraduodenally; conditions: Stomach, route intraduodenal
Summary of the method: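 Shay pylorus-ligated rats, fasted, six per group, ligated under ether. A single intraduodenal dose of 100 mg/kg was given in 1% carboxymethylcellulose, against a vehicle control. The stomach was removed 7 h later, juice volume measured, and free acid titrated with 0.1 N NaOH to pH 3.0 as hourly output. Results are given as percent inhibition versus control.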

Rattus norvegicus [6] = test: Percent inhibition of gastric antisecretory activity in the pylorus-ligated rat at a dose of 100 mg/kg administered intraduodenally; conditions: Stomach, route intraduodenal
Summary of the method: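 Fasted rats in groups of six, pylorus ligated under ether anaesthesia (Shay method); compound in 1% carboxymethylcellulose, or vehicle alone, given intraduodenally at 100 mg/kg. Stomach removed 7 h after abdominal closure. Gastric juice volume measured, and free acid titrated with 0.1 N NaOH to pH 3.0. Hourly free-acid output per rat expressed as percent inhibition versus vehicle controls.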

Cc1cc(-c2ccccc2)nn(CCC(=N)S)c1=O
ED50 (Rattus norvegicus [1]): 32 mg/kg
ED50 (Rattus norvegicus [2]): 73.1 mg/kg
ED50 (Rattus norvegicus [3]): > 50 mg/kg
ED50 (Rattus norvegicus [4]): 66.7 mg/kg
inhibition in vivo at 100 mg/kg (Rattus norvegicus [5]): 60.2%

O=c1ccc(-c2ccccc2)nn1CC/C(S)=N/CO
inhibition in vivo at 100 mg/kg (Rattus norvegicus [6]): 5.1%

Cc1cc(=O)n(CCC(=N)S)nc1-c1ccccc1
ED50 (Rattus norvegicus [4]): > 100 mg/kg
inhibition in vivo at 100 mg/kg (Rattus norvegicus [5]): 32%

Cc1ccc(=O)n(CCCCC(=N)S)n1
ED50 (Rattus norvegicus [4]): > 100 mg/kg
inhibition in vivo at 100 mg/kg (Rattus norvegicus [5]): 29.5%

Cc1ccc(-c2ccc(=O)n(CCC(=N)S)n2)cc1
inhibition in vivo at 100 mg/kg (Rattus norvegicus [5]): 18.2%

CC(Cn1nc(-c2ccccc2)ccc1=O)C(=N)S (centres undefined)
ED50 (Rattus norvegicus [1]): 18.2 mg/kg
ED50 (Rattus norvegicus [2]): 35 mg/kg
ED50 (Rattus norvegicus [3]): 36.1 mg/kg
ED50 (Rattus norvegicus [4]): 28.1 mg/kg
inhibition in vivo at 100 mg/kg (Rattus norvegicus [5]): 86.4%

N=C(S)CCCCCN1N=C(c2ccccc2)CCC1=O
ED50 (Rattus norvegicus [4]): 100 mg/kg
inhibition in vivo at 100 mg/kg (Rattus norvegicus [5]): 48.5%

NC(=O)CCn1nc(-c2ccccc2)ccc1=O
inhibition in vivo at 100 mg/kg (Rattus norvegicus [5]): -2.8%

CC/N=C(\S)CCn1nc(-c2ccccc2)ccc1=O
ED50 (Rattus norvegicus [4]): 100 mg/kg
inhibition in vivo at 100 mg/kg (Rattus norvegicus [5]): 50.3%

N=C(S)CCCCCCN1N=C(c2ccccc2)CCC1=O
ED50 (Rattus norvegicus [1]): 24.8 mg/kg
ED50 (Rattus norvegicus [2]): 72.3 mg/kg
ED50 (Rattus norvegicus [3]): 23 mg/kg
ED50 (Rattus norvegicus [4]): 58.8 mg/kg
inhibition in vivo at 100 mg/kg (Rattus norvegicus [5]): 68.3%

Cc1ccc(=O)n(C(C)CC(=N)S)n1 (centres undefined)
ED50 (Rattus norvegicus [4]): > 100 mg/kg
inhibition in vivo at 100 mg/kg (Rattus norvegicus [5]): 32.5%

CC(CN1N=C(c2ccccc2)CCC1=O)C(=N)S (centres undefined)
inhibition in vivo at 100 mg/kg (Rattus norvegicus [5]): 28.2%

N=C(S)CCN1N=C(c2ccccc2)CCC1=O
ED50 (Rattus norvegicus [4]): > 100 mg/kg
inhibition in vivo at 100 mg/kg (Rattus norvegicus [5]): 38.2%

N=C(S)CCN1N=C(c2cccs2)CCC1=O
ED50 (Rattus norvegicus [4]): 77.3 mg/kg
inhibition in vivo at 100 mg/kg (Rattus norvegicus [5]): 58.5%

CC1=NN(CC(C)C(=N)S)C(=O)CC1 (centres undefined)
inhibition in vivo at 100 mg/kg (Rattus norvegicus [5]): 15.6%

N=C(S)CCn1nc(-c2ccccc2)ccc1=S
ED50 (Rattus norvegicus [4]): 73.4 mg/kg
inhibition in vivo at 100 mg/kg (Rattus norvegicus [5]): 62.3%

N=C(S)CCCCN1N=C(c2ccccc2)CCC1=O
ED50 (Rattus norvegicus [4]): 100 mg/kg
inhibition in vivo at 100 mg/kg (Rattus norvegicus [5]): 50.2%

N=C(S)CCn1nc(-c2ccccc2)c2ccccc2c1=O
ED50 (Rattus norvegicus [4]): 66.5 mg/kg
inhibition in vivo at 100 mg/kg (Rattus norvegicus [5]): 73.3%

N=C(S)CCn1ncccc1=O
ED50 (Rattus norvegicus [4]): > 100 mg/kg
inhibition in vivo at 100 mg/kg (Rattus norvegicus [5]): 28.8%

CC(CC(=N)S)n1ncccc1=O (centres undefined)
ED50 (Rattus norvegicus [4]): > 100 mg/kg
inhibition in vivo at 100 mg/kg (Rattus norvegicus [5]): 38.8%

N=C(S)CCCCCn1nc(-c2ccccc2)ccc1=O
ED50 (Rattus norvegicus [1]): 9.2 mg/kg
ED50 (Rattus norvegicus [2]): 18.2 mg/kg
ED50 (Rattus norvegicus [3]): 10.2 mg/kg
ED50 (Rattus norvegicus [4]): 23.3 mg/kg
inhibition in vivo at 100 mg/kg (Rattus norvegicus [5]): 91.4%

N=C(S)CCn1nc2c(cc1=O)CCc1ccccc1-2
inhibition in vivo at 100 mg/kg (Rattus norvegicus [5]): 1.6%

N=C(S)CCn1nc(-c2ccccc2)ccc1=O
ED50 (Rattus norvegicus [1]): 23.2 mg/kg
ED50 (Rattus norvegicus [2]): 53.5 mg/kg
ED50 (Rattus norvegicus [3]): 34.5 mg/kg
ED50 (Rattus norvegicus [4]): 87.3 mg/kg
inhibition in vivo at 100 mg/kg (Rattus norvegicus [5]): 53.7%

O=C(O)CCn1nc(-c2ccccc2)ccc1=O
inhibition in vivo at 100 mg/kg (Rattus norvegicus [5]): 26.1%

Cc1ccc(=O)n(CCC#N)n1
inhibition in vivo at 100 mg/kg (Rattus norvegicus [5]): -0.2%

COc1ccc2cc(-c3ccc(=O)n(CCC(=N)S)n3)ccc2c1
ED50 (Rattus norvegicus [4]): 100 mg/kg
inhibition in vivo at 100 mg/kg (Rattus norvegicus [5]): 48.9%

CN(C)C(=S)CCCCCn1nc(-c2ccccc2)ccc1=O
ED50 (Rattus norvegicus [4]): 100 mg/kg
inhibition in vivo at 100 mg/kg (Rattus norvegicus [5]): 58.2%

N=C(S)CCn1[nH]c(=O)ccc1=O
inhibition in vivo at 100 mg/kg (Rattus norvegicus [5]): -13.4%

C/N=C(\S)C(C)Cn1ncccc1=O (centres undefined)
ED50 (Rattus norvegicus [1]): 40 mg/kg
ED50 (Rattus norvegicus [2]): 68.5 mg/kg
ED50 (Rattus norvegicus [3]): > 50 mg/kg
ED50 (Rattus norvegicus [4]): 100 mg/kg
inhibition in vivo at 100 mg/kg (Rattus norvegicus [5]): 50.2%

CC1=NN(C(C)CC(=N)S)C(=O)CC1 (centres undefined)
inhibition in vivo at 100 mg/kg (Rattus norvegicus [5]): 17.4%

N=C(S)CCn1ncccc1=S
ED50 (Rattus norvegicus [4]): 100 mg/kg
inhibition in vivo at 100 mg/kg (Rattus norvegicus [5]): 50%

N=C(S)CCCN1N=C(c2ccccc2)CCC1=O
ED50 (Rattus norvegicus [4]): 100 mg/kg
inhibition in vivo at 100 mg/kg (Rattus norvegicus [5]): 50.3%

Cc1ccc(=O)n(CC(=N)S)n1
ED50 (Rattus norvegicus [4]): > 100 mg/kg
inhibition in vivo at 100 mg/kg (Rattus norvegicus [5]): 31.5%

N=C(S)CCCn1nc(-c2ccccc2)ccc1=O
ED50 (Rattus norvegicus [1]): 15.5 mg/kg
ED50 (Rattus norvegicus [2]): 38 mg/kg
ED50 (Rattus norvegicus [3]): 10.5 mg/kg
ED50 (Rattus norvegicus [4]): 31.9 mg/kg
inhibition in vivo at 100 mg/kg (Rattus norvegicus [5]): 75.6%
